In ChEMBL document CHEMBL1122640, “Studies on heterocyclic compounds. 6. Synthesis and analgesic and antiinflammatory activities of 3,4-dimethylpyrano[2,3-c]pyrazol-6-one derivatives” (J Med Chem, 1984) one finds inhibition in vivo, ED50 and LD50 data, which are given here for 29 compounds.

The test system of data set [1] is Rattus norvegicus. Put plainly: Antiinflammatory activity, % inhibition was reported 3 hr after carrageenan injection in the hind paw edema test in rats: dose=80 mg/kg. The format is functional. In outline: (§1)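 Male Wistar rats (90-120 g); paw edema raised by subcutaneous injection of 0.1 mL 1% carrageenin into the hind foot pad. Drug given orally at 80 mg/kg. Swelling inhibition read 3 h after carrageenin and compared with vehicle control for significance.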

The species named for a further data set is Mus musculus. Put plainly: Compound was tested for […] activity by phenylquinone writhing method in mice. The data set is classed as functional. The method in brief: (§2)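 Phenylquinone (0.03% in 5% aqueous ethanol, 10 mL/kg ip) given to female ddN mice (18-22 g); test drug given orally 30 min beforehand. Writhes counted over 15 min, starting 5 min after phenylquinone. Five to ten mice per dose; values given with range and n.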

A short description of data set [2]: Acute lethal toxicity on day 7 was determined. Conditions: mouse, in vivo. The format is organism-based.
The next data set relates to Mus sp. Put plainly: Analgesic activity by phenylquinone writhing method in mice after peroral administration. The format is functional. The following applies: po. The method in brief: as §2
In general terms: Writhing tests count abdominal constrictions after an irritant is injected.

Data set [3] deals with Rattus norvegicus. As to the kind of experiment: Antiinflammatory activity, % inhibition was reported 3 hr after carrageenan injection in the hind paw edema test in rats: dose=80 mg/kg. The data set is classed as functional. The method in brief:
as §1

The test system of data set [4] is Rattus norvegicus. Put plainly: Compound was tested for antiinflammatory activity and the % inhibition was reported 3 hr after carrageenan injection in the hind paw edema test in rats: dose=80 mg/kg. The data set is classed as functional. The method in brief:
as §1
A general note: The carrageenan paw model is a standard test of acute inflammation.

The subject of data set [5] is Rattus norvegicus. As to the kind of experiment: Compound was tested for antiinflammatory activity and the % inhibition was reported 3 h after carrageenan injection in the hind paw edema test in rats: dose=40 mg/kg, p.o. The data set is classed as functional. The following applies: po. In outline: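 Male Wistar rats (90-120 g) given 0.1 mL 1% carrageenin subcutaneously into the hind foot pad. Drug given po at 40 mg/kg. Edema inhibition read at 3 h after carrageenin and compared with vehicle control.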

The structures appear in SMILES notation. A value given as a limit tells only on which side of the number the result lay.

What is called inhibition in vivo is the drop in the measured response relative to a control, in per cent. One may read the ED50 as the midpoint of the dose-response relation. Read a low ED50 as greater potency. Consider `CCCCCn1nc(C)c2c(C)cc(=O)oc21`, for which, in the data set with Rattus norvegicus [1], the inhibition in vivo at 80 mg/kg turned out to be 3.5%. For the same compound, the ED50 in the data set listed under Mus musculus was over 100 mg/kg.
One may read the LD50 as the dose expected to kill half of the subjects tested. Read a low LD50 as greater toxicity. On to `Cc1cc(=O)oc2nn(C)c(C)c12`, for which, in the data set with Rattus norvegicus [1], the inhibition in vivo at 80 mg/kg amounted to 3.3%. The 50% lethal dose (LD50) at 7 day in data set [2] came to 250 mg/kg. The same compound showed an ED50 in the data set listed under Mus musculus of 6.09 mg/kg.
As for `CCCCn1nc(C)c2c(C)cc(=O)oc21`, in the data set with Rattus norvegicus [1], the inhibition in vivo at 80 mg/kg was -0.9%. This compound showed a median effective dose (ED50) in the data set listed under Mus musculus of over 100 mg/kg.
On to `Cc1cc(=O)oc2c1c(C)nn2CCO`, for which the inhibition in vivo at 80 mg/kg with Rattus norvegicus [1] is -0.9%. In the data set filed under Mus musculus, this compound gave a 50% effective dose (ED50) of 100 mg/kg.
For `CCCCCn1nc2oc(=O)cc(C)c2c1C`, the inhibition in vivo at 80 mg/kg with Rattus norvegicus [1] is -5.4%. The same compound yielded an ED50 in the data set filed under Mus musculus of 60.6 mg/kg.
As to `Cc1cc(=O)oc2c1c(CC(=O)O)nn2C`, the inhibition in vivo at 80 mg/kg in the data set with Rattus norvegicus [1] was -3.1%. This compound displayed an ED50 in the data set listed under Mus musculus of over 100 mg/kg.
For the compound `CCCCn1nc2oc(=O)cc(C)c2c1C`, the inhibition in vivo at 80 mg/kg with Rattus norvegicus [1] was -3.1%. The ED50 in the data set filed under Mus musculus is over 100 mg/kg.
As to `CCn1nc(C)c2c(C)cc(=O)oc21`, the inhibition in vivo at 80 mg/kg in the data set on Rattus norvegicus [1] turned out to be 12.1%. The compound further had an ED50 in the data set filed under Mus musculus of 24.9 mg/kg.
For `Cc1cc(O)oc2nnc(CC(=O)O)c1-2`, in the data set with Rattus norvegicus [1], the inhibition in vivo at 80 mg/kg worked out at 6.4%. The compound also returned an ED50 in the data set filed under Mus musculus of over 100 mg/kg.
As for `CCOC(=O)Cc1nnc2oc(O)cc(C)c1-2`, the inhibition in vivo at 80 mg/kg in the data set on Rattus norvegicus [1] is -4.1%. The 50% effective dose (ED50) in the data set listed under Mus musculus is over 100 mg/kg.
As to `Cc1cc(=O)oc2nn(CCCl)c(C)c12`, in the data set with Rattus norvegicus [1], the inhibition in vivo at 80 mg/kg is -2.1%. The compound also returned an ED50 with Mus sp. of 56 mg/kg.
For `Cc1cc(=O)oc2c1c(C)nn2C(C)C`, the inhibition in vivo at 80 mg/kg in the data set on Rattus norvegicus [1] stood at 1.1%. Also, the ED50 in the data set listed under Mus musculus is over 100 mg/kg.
On to `Cc1cc(=O)oc2c1c(C)nn2C`, for which the inhibition in vivo at 80 mg/kg in the data set on Rattus norvegicus [1] is 4.7%. The same compound gave an LD50 at 7 day in data set [2] of over 1500 mg/kg. The 50% effect level in the data set listed under Mus musculus (ED50) was put at a dose of 11.6 mg/kg.
As to `Cc1cc(=O)oc2nn(CCN3CCOCC3)c(C)c12`, in the data set on Rattus norvegicus [1], the inhibition in vivo at 80 mg/kg is 4.4%. In the data set filed under Mus musculus, the ED50 was over 100 mg/kg.
`CCOC(=O)Cc1nn(C)c2oc(=O)cc(C)c12`: the inhibition in vivo at 80 mg/kg with Rattus norvegicus [1] was -3.1%. Also, the 50% effective dose (ED50) in the data set filed under Mus musculus was over 100 mg/kg.
For `Cc1cc(=O)oc2nn(C(C)C)c(C)c12`, the inhibition in vivo at 80 mg/kg with Rattus norvegicus [1] stood at 3.7%. The 50% effective dose (ED50) in the data set listed under Mus musculus is 35.3 mg/kg.
For the compound `CCn1nc2oc(=O)cc(C)c2c1C`, in the data set with Rattus norvegicus [3], the inhibition in vivo at 80 mg/kg was found to be 13.1%. This compound displayed an ED50 in the data set filed under Mus musculus of 14.6 mg/kg.
With `CCCn1nc2oc(=O)cc(C)c2c1C`, the inhibition in vivo at 80 mg/kg in the data set on Rattus norvegicus [1] was determined as 4.9%. The ED50 in the data set listed under Mus musculus came out at 72.6 mg/kg.
Take `CCCn1nc(C)c2c(C)cc(=O)oc21`: in the data set on Rattus norvegicus [1], the inhibition in vivo at 80 mg/kg is -0.6%. The compound further showed an ED50 in the data set filed under Mus musculus of 54.3 mg/kg.
With `CC(=O)n1nc2oc(=O)cc(C)c2c1C`, the inhibition in vivo at 80 mg/kg in the data set with Rattus norvegicus [1] was found to be 4.5%. The same compound registered an ED50 with Mus sp. of 12.2 mg/kg.
Take `Cc1cc(=O)oc2nn(C(=O)c3ccccc3)c(C)c12`: the inhibition in vivo at 80 mg/kg in the data set with Rattus norvegicus [1] is 11.9%. This compound registered an ED50 in the data set with Mus sp. of 35 mg/kg.
`Cc1cc(=O)oc2nn(CCO)c(C)c12`: in the data set on Rattus norvegicus [1], the inhibition in vivo at 80 mg/kg is 1.8%. In the data set listed under Mus musculus, this compound came in with a 50% effective dose (ED50) of over 100 mg/kg.
Regarding `Cc1cc(=O)oc2nn(C(=O)c3ccco3)c(C)c12`, the inhibition in vivo at 80 mg/kg in the data set with Rattus norvegicus [1] is 2.2%. This compound yielded an ED50 in the data set with Mus sp. of 74.3 mg/kg.
Consider `CCN(CC)CCn1nc2oc(=O)cc(C)c2c1C`, for which the inhibition in vivo at 80 mg/kg in the data set with Rattus norvegicus [4] turned out to be 17%. This compound also yielded a median effective dose (ED50) in the data set filed under Mus musculus of 100 mg/kg.
`Cc1cc(=O)oc2nn(C(=O)CCl)c(C)c12`: in the data set on Rattus norvegicus [1], the inhibition in vivo at 80 mg/kg came to 5.2%. In the data set with Mus sp., this compound came in with a median effective dose (ED50) of over 100 mg/kg.
As for `Cc1c(N(C)C)c(=O)n(-c2ccccc2)n1C` [AMINOPYRINE], the inhibition in vivo at 80 mg/kg in the data set with Rattus norvegicus [4] came out at 17.5%. The compound further yielded an ED50 in the data set filed under Mus musculus of 19.2 mg/kg.
Take `CC(=O)Oc1ccccc1C(=O)O` [ASPIRIN]: the 50% effective dose (ED50) with Mus sp. is over 100 mg/kg.
`CC(C)Cc1ccc(C(C)C(=O)O)cc1` (centres undefined) [IBUPROFEN]: the inhibition in vivo at 80 mg/kg in the data set with Rattus norvegicus [4] was found to be 39%. For the same compound, the ED50 in the data set filed under Mus musculus amounted to 50 mg/kg.
As for `Cc1cccc(Nc2ccccc2C(=O)O)c1C` [MEFENAMIC ACID], the inhibition in vivo at 40 mg/kg with Rattus norvegicus [5] worked out at 33.1%. The ED50 in the data set filed under Mus musculus was 45.9 mg/kg.
